Test results as given in ChEMBL document CHEMBL3351249, “Potent cholesteryl ester transfer protein inhibitors of reduced lipophilicity: 1,1'-spiro-substituted hexahydrofuroquinoline derivatives” (J Med Chem, 2014).
pIC50: −log10 of the molar value.

Experiments:
Mus musculus = assay: Increase in HDL-cholesterol in hemizygous human CETP transgenic mouse at 10 mg/kg, po dosed for 5 consecutive days; type: functional
Outline: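 Male hemizygous hCETP or hCETP/hApoB100 transgenic mice, 26−30 weeks, chow-fed. Compound suspended in 0.5% aqueous hydroxyethylcellulose, oral gavage each morning for 5 or 14 days. EDTA blood taken 7 h post-dose (fed for 5-day, after 4 h fast for 14-day) from vena facialis under isoflurane. HDL/LDL cholesterol measured on Cobas Integra 400 Plus. Mean ± SEM, one-way ANOVA with Bonferroni.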

Plasma [1] = assay: Plasma concentration in hemizygous human CETP transgenic mouse at 10 mg/kg, po dosed for 5 consecutive days measured on day 5 and day 7 post dose; type: ADME, organism-based; set-up: dose 10 mg/kg, route oral; conditions: in vivo
Plasma [2] = assay: Drug concentration in plasma of hemizygous human CETP transgenic mouse at 10 mg/kg, po dosed for 5 consecutive days measured on day 3 after cessation of drug treatment; type: ADME, organism-based; set-up: dose 10 mg/kg, route oral; conditions: in vivo
Outline: (§1)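 Male hCETP transgenic mice given oral doses for 5 days in 0.5% hydroxyethylcellulose. Tissues and plasma collected at day 3 and day 21 after the last dose. Fat diluted 6:1 with acetonitrile and homogenized. Analysis by LC/MS/MS on a C18 column with QCs at 4.0−1000 nM, accepted within 30% of target.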

Muscle tissue [3] = assay: Drug concentration in muscle of hemizygous human CETP transgenic mouse at 10 mg/kg, po dosed for 5 consecutive days measured on day 3 after cessation of drug treatment; type: ADME, organism-based; set-up: dose 10 mg/kg, route oral; conditions: in vivo; outline: as §1
Liver = assay: Drug concentration in liver of hemizygous human CETP transgenic mouse at 10 mg/kg, po dosed for 5 consecutive days measured on day 3 after cessation of drug treatment; type: ADME, organism-based; set-up: dose 10 mg/kg, route oral; conditions: in vivo; outline: as §1
Kidney [4] = assay: Drug concentration in kidney of hemizygous human CETP transgenic mouse at 10 mg/kg, po dosed for 5 consecutive days measured on day 3 after cessation of drug treatment; type: ADME, organism-based; set-up: dose 10 mg/kg, route oral; conditions: in vivo; outline: as §1
[5] = Drug concentration in testes of hemizygous human CETP transgenic mouse at 10 mg/kg, po dosed for 5 consecutive days measured on day 3 after cessation of drug treatment; type: ADME, organism-based, Testis; set-up: dose 10 mg/kg, route oral; conditions: in vivo; outline: as §1
[6] = Drug concentration in adipose fat of hemizygous human CETP transgenic mouse at 10 mg/kg, po dosed for 5 consecutive days measured on day 3 after cessation of drug treatment; type: ADME, organism-based, Adipose tissue; set-up: dose 10 mg/kg, route oral; conditions: in vivo; outline: as §1
Muscle tissue [7] = assay: Drug concentration in muscle of hemizygous human CETP transgenic mouse at 10 mg/kg, po dosed for 5 consecutive days measured on day 21 after cessation of drug treatment; type: ADME, organism-based; set-up: dose 10 mg/kg, route oral; conditions: in vivo; outline: as §1
Kidney [8] = assay: Drug concentration in kidney of hemizygous human CETP transgenic mouse at 10 mg/kg, po dosed for 5 consecutive days measured on day 21 after cessation of drug treatment; type: ADME, organism-based; set-up: dose 10 mg/kg, route oral; conditions: in vivo; outline: as §1
[9] = Drug concentration in testes of hemizygous human CETP transgenic mouse at 10 mg/kg, po dosed for 5 consecutive days measured on day 21 after cessation of drug treatment; type: ADME, organism-based, Testis; set-up: dose 10 mg/kg, route oral; conditions: in vivo; outline: as §1
[10] = Drug concentration in adipose fat of hemizygous human CETP transgenic mouse at 10 mg/kg, po dosed for 5 consecutive days measured on day 21 after cessation of drug treatment; type: ADME, organism-based, Adipose tissue; set-up: dose 10 mg/kg, route oral; conditions: in vivo; outline: as §1
[11] = Terminal elimination half life in healthy human administered as single oral dose; type: ADME, organism-based; conditions: in vivo, read-out: beta t1/2 (converted)
[12] = molecular target: T1, Cholesteryl ester transfer protein (Homo sapiens, UniProt P11597); assay: Inhibition of human recombinant CETP by fluorescence transfer assay
T1 sequence (P11597 whole entry): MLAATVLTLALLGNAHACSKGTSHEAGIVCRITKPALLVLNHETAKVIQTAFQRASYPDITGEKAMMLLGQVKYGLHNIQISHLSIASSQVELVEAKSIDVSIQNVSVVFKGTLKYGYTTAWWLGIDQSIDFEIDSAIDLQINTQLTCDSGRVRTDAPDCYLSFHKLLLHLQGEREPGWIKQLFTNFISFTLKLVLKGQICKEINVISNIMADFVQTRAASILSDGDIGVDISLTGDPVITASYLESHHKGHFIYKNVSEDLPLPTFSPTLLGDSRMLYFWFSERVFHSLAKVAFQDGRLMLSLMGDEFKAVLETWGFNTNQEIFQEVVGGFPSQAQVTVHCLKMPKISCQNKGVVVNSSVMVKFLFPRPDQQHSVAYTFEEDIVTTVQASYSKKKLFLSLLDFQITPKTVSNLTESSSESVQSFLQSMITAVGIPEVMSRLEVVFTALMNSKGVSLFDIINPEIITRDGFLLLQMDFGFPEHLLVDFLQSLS

concentration (Plasma [1])	Drug uptake (Plasma [2])	Drug uptake (Muscle tissue [3])	Drug uptake (Liver)	Drug uptake (Kidney [4])	Drug uptake [5]	Drug uptake [6]	Drug uptake (Muscle tissue [7])	Drug uptake (Kidney [8])	Drug uptake [9]	Drug uptake [10]	half-life [11]	pIC50 [12]	Compound	Activity (Mus musculus)
507 nM	Active	Active	Active	Active	Active	Active	Active	Active	Active	Active	83 h		COc1cc(F)c(C(C)C)cc1-c1ccc(C(F)(F)F)cc1CN1C(=O)O[C@H](c2cc(C(F)(F)F)cc(C(F)(F)F)c2)[C@@H]1C [ANACETRAPIB]	50.5%
											221 h		CCOC(=O)N1c2ccc(C(F)(F)F)cc2[C@@H](N(Cc2cc(C(F)(F)F)cc(C(F)(F)F)c2)C(=O)OC)C[C@H]1CC [TORCETRAPIB]	
												7.29	CC(C)c1nc2c(c3c1[C@@H](c1ccc(C(F)(F)F)cc1)OC31CCCC1)[C@@H](O)CC(C)(C)C2	
